This passage reports inhibition and Kd results from ChEMBL document CHEMBL3414570, “Small molecule binding sites on the Ras:SOS complex can be exploited for inhibition of Ras activation” (J Med Chem, 2015).

Activity calls are given as the source filed them. The calls are words filed in the database; no cut-off is given here.

The species entered for experiment [1] is Homo sapiens. Put plainly: Inhibition of Kras:GDP:SOS complex (unknown origin) at 200 uM after 2.5 hrs by HTRF method. A digest of the protocol:
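Biotin-KRas-GDP plus SOS preincubated with compound (200 μM final during preincubation) 2.5 h ambient; streptavidin-europium in DTT-containing buffer added, 4 h. GST-Raf/anti-GST-XL665 plus GTPγS then added; final 3 nM KRas, 1 µM SOS, 1 μM GTPγS. HTRF read at 60 min; inhibition relative to DMSO (0%) and no-KRas (100%) controls.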
On the technique in general: TR-FRET usually uses a lanthanide donor and a delayed reading to cut background.

For experiment [2], the target named is GTPase KRas (Homo sapiens) (UniProt P01116). Put plainly: Inhibition of biotinylated KRas-GDP (unknown origin) at 200 uM incubated for 2.5 hrs followed by SOS addition measured after 4 hrs by HTRF method. A digest of the protocol: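 Biotin-KRas-GDP preincubated with compound (200 μM final during preincubation) 2.5 h ambient; streptavidin-europium then SOS added, 4 h equilibration. GST-Raf/anti-GST-XL665 premix plus GTPγS added to start exchange; final 3 nM KRas, 1 µM SOS, 1 μM GTPγS, 10 nM GST-Raf. HTRF read at 60 min (665/615 nm); inhibition relative to DMSO (0%) and no-KRas (100%) controls.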
Chain of GTPase KRas (Homo sapiens) (P01116 whole entry, looked up): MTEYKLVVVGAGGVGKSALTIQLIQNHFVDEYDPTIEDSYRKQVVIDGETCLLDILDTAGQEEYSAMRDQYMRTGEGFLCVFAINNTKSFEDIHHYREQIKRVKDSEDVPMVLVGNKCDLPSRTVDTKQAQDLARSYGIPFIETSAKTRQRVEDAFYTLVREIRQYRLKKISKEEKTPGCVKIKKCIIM

The species entered for experiment [3] is Homo sapiens. The experiment in a line: Inhibition of SOS (unknown origin) at 200 uM incubated for 2.5 hrs followed by KRas-GDP addition measured after 4 hrs by HTRF method. An outline of the steps: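 SOS preincubated with compound (200 μM final during preincubation) 2.5 h ambient; streptavidin-europium then biotin-KRas-GDP added, 4 h. GST-Raf/anti-GST-XL665 plus GTPγS started exchange; final 3 nM KRas, 1 µM SOS, 1 μM GTPγS. HTRF read at 60 min; inhibition relative to DMSO (0%) and no-KRas (100%) controls.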

Experiment [4] in a line: Binding affinity to 6His-TEV-SH-HRas(1 to 166) (unknown origin)/6His-TEV-SH-SOS (unknown origin) complex by nuclear magnetic resonance analysis. Also on record: species or system Homo sapiens.
Experiment [5] deals with GTPase KRas (Homo sapiens) (UniProt P01116). Put plainly: Time dependent inhibition of wild-type KRas (unknown origin) assessed as SOS-mediated MANT-dGDP displacement at 200 uM by microplate reader analysis. A digest of the protocol: (§1)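 KRas (WT, G12V or G12C) preequilibrated 4 h with SOS and MANT-dGDP in HEPES/NaCl/MgCl2/Tween-20 buffer; added to compound (200 μM final). Fluorescence read kinetically (ex 350/em 450 nm) to 85 min; each well referenced to time zero and to DMSO controls.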

Experiment [6] concerns GTPase KRas (Homo sapiens), P01116 [G12V]. Put plainly: Time dependent inhibition of KRas G12V mutant (unknown origin) assessed as SOS-mediated MANT-dGDP displacement at 200 uM by microplate reader analysis. An outline of the steps: as §1
Chain of GTPase KRas (Homo sapiens), P01116 [G12V] (P01116 whole entry G12V): as the sequence (P01116 whole entry, looked up) above, with G12V counted along it
In experiment [7] the test system is GTPase KRas (Homo sapiens), P01116 [G12C]. The experiment in a line: Time dependent inhibition of KRas G12C mutant (unknown origin) assessed as SOS-mediated MANT-dGDP displacement at 200 uM by microplate reader analysis. An outline of the steps: as §1
Chain of GTPase KRas (Homo sapiens), P01116 [G12C] (P01116 whole entry G12C): as the sequence (P01116 whole entry, looked up) above, with G12C counted along it

On to `CCN1C(=O)C=C(c2cccc(CN)c2)C1=O`, for which the inhibition result (in the experiment listed under Homo sapiens [1]; in experiment [2]; in the experiment filed under Homo sapiens [3]) was “inactive” in each case.

Take `Nc1ccc(S(=O)(=O)NC(=O)C2CC2)cc1`: in experiment [4], the affinity, expressed as Kd, was 6000 µM.

Regarding `Nc1ccc(S(=O)(=O)N2CCCCC2=O)cc1`, in experiment [4], the Kd (as a rule, the constant that tells how readily two partners part at equilibrium) amounted to 3000 µM.

For the compound `O=C1C=CC(=O)N1C1CCS(=O)(=O)C1` (stereo not drawn), the inhibition (in general, the share of the control response that was lost under treatment) in the experiment filed under Homo sapiens [1] came out at 40%. Moreover, the inhibition entry in the experiment listed under Homo sapiens [3] was “inactive”.

For `OC1(c2ccc(Br)cc2)CCNCC1`, in experiment [4], the Kd is 1700 µM.

In experiment [4], `CSc1nc(-c2c(C)cccc2C)nc(N2CCNCC2)n1` displayed a Kd of 1600 µM.

For `Brc1ccc2cc[nH]c2c1`, in experiment [4], the dissociation constant (Kd) is 6000 µM.

Take `CCN1C(=O)C=C(c2cc(C#N)cc(C(=O)O)c2)C1=O`: the inhibition entry (in the experiment filed under Homo sapiens [1]; in experiment [2]; in the experiment listed under Homo sapiens [3]) was “inactive” each time.

The compound `COc1ccc(S(=O)(=O)Nc2nccs2)cc1` showed a dissociation constant (Kd) in experiment [4] of 6000 µM.

`CCN1C(=O)C=C(c2cc(Cl)cc(C(N)=O)c2)C1=O`: in the experiment listed under Homo sapiens [1], the inhibition came out at 40%. Moreover, the inhibition result in the experiment filed under Homo sapiens [3] was “inactive”.

For the compound `CCN1C(=O)C=C(c2cccc(C(N)=O)c2)C1=O`, the inhibition entry (in the experiment filed under Homo sapiens [1]; in experiment [2]; in the experiment listed under Homo sapiens [3]) was “inactive” in each case. The inhibition result in experiment [5], in experiment [6] and in experiment [7] was “Active” each time.

`Brc1ccc(CN2CCCC2)cc1`: the Kd in experiment [4] is 1300 µM.
